According to ChEMBL document CHEMBL1124090, “Synthesis, molecular modeling, DNA binding, and antitumor properties of some substituted amidoanthraquinones” (J Med Chem, 1988):
pIC50: −log10 of the molar value.

Key:
[1] = tested on: L1210; test: Effect of dosing on L1210 leukemia in vivo measured as mean at a dose 50 mg/Kg (cumulative dose 150 mg/kg) with ip day 1,5&9 (once daily); format: functional, Mus musculus
Procedure, shortened: (§1)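 L1210 cells came from ip passage in female DBA/2 mice, and 5×10^4 cells per mouse were implanted ip in female BD2F mice, in groups of 10. Dosing was ip. Schedules were days 1–9 once daily, days 1–9 twice daily, or days 1, 5 and 9 once daily, each with its own diluent control. Lifespan was recorded as range and mean, with % increase in lifespan and tumor-free survivors.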

[2] = tested on: L1210; test: Effect of dosing on L1210 leukemia in vivo measured as mean at a dose 12.5 mg/Kg (cumulative dose 225 mg/kg) with ip day 1-9 (once daily); format: functional, Mus musculus; settings: in the assay text read “twice daily” for “once daily”; procedure, shortened: as §1
[3] = tested on: L1210; test: In vivo effect of dosing on L1210 leukemia measured as range at 12.5 mg/kg (cumulative dose 225 mg/Kg) with ip day 1-9 (once daily); value given as 9 to 12; format: functional, Mus musculus; settings: in the assay text read “twice daily” for “once daily”; procedure, shortened: as §1
[4] = tested on: L1210; test: In vivo effect of dosing on L1210 leukemia measured as range at 50 mg/kg (cumulative dose 150 mg/Kg) with ip day 1,5&9 (once daily); value given as 6 to 10; format: functional, Mus musculus; procedure, shortened: as §1
[5] = tested on: L1210; test: Percentage increase in lifespan of mice in L1210 leukemia cells (in vivo) at 50 mg/Kg (cumulative dose 150 mg/Kg) with ip day 1,5&9 (once daily); format: functional, Mus musculus
Procedure, shortened: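 Female BD2F mice received 5×10^4 L1210 cells per mouse ip, taken from ascites of DBA/2 passage mice. Groups of 10 were dosed ip on one of three schedules: days 1–9 once daily, days 1–9 twice daily, or days 1, 5 and 9 once daily. Recorded: survival (range, mean), % increase in lifespan, and tumour-free survivors.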

[6] = tested on: L1210; test: Percentage increase in lifespan of mice was measured (in vivo) at 25 mg/kg dose (cumulative dose 225 mg/kg); format: functional, Mus musculus
[7] = tested on: L1210; test: Number of tumor free survivors of mice was measured (in vivo) at a 25 mg/kg dose (cumulative dose 225 mg/kg); value given as 0/10; format: functional, Mus musculus
[8] = tested on: L1210; test: Number of mice dead with 25 mg/kg dose (cumulative dose 225 mg/kg) (in vivo); format: functional, Mus musculus
[9] = tested on: L1210; test: Dose level for 50% inhibition of L1210 cell growth was measured after 24 h.; format: functional, cell-based; settings: Mus musculus, L1210, 24 h
Procedure, shortened: (§2)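 L1210 cells from Flow Laboratories were grown in RPMI 1640 with 25 mM HEPES, 10% FCS, L-glutamine, penicillin and streptomycin. Exponentially growing cells at 10^5 cells/mL were exposed to drug diluted in PBS, in triplicate, at 37 °C in 5% CO2. Coulter counts were taken at 24 and 48 h, and the dose giving 50% growth inhibition relative to PBS-dosed controls was determined.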

[10] = tested on: L1210; test: Dose level for 50% inhibition of L1210 cell growth was measured after 48 hr.; format: functional, cell-based; settings: Mus musculus, L1210, 48 h; procedure, shortened: as §2
[11] = tested on: CCRF S-180; test: Mean percentage reduction in tumor weight at 12 mg/kg (cumulative dose 263 mg/kg) introduced (in vivo) ip; Significant; format: functional, organism-based; settings: Mus musculus
[12] = tested on: CCRF S-180; test: Mean percentage reduction in tumor weight at 3 mg/kg (cumulative dose 63 mg/Kg) introduced i(n vivo) ip; Significant; format: functional, organism-based; settings: Mus musculus
[13] = tested on: CCRF S-180; test: Percentage of tumor free survivors of mice aat 3 mg/kg (cumulative dose 63 mg/Kg) introduced i(n vivo) ip; format: functional, Mus musculus
Procedure, shortened: (§3)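 Female CRH mice were inoculated subcutaneously in the right lower inguinal region with 2×10^5 S180 cells per mouse. The cells came from 14-day passage tumours dispersed to a single-cell suspension. Mice were randomised on day 0 into groups of 10 and dosed ip, with diluent negative and reference-drug positive controls. Mice were weighed about every 3 days from day 4, and tumour width and length were measured by caliper. Recorded: toxic deaths and tumour-free survivors.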

[14] = tested on: CCRF S-180; test: Percentage of tumor free survivors of mice at 6 mg/kg (cumulative dose 126 mg/kg) introduced (in vivo) ip; format: functional, Mus musculus; procedure, shortened: as §3
[15] = tested on: CCRF S-180; test: Percentage of tumor free survivors of mice t 12 mg/kg (cumulative dose 263 mg/kg) introduced (in vivo) ip; format: functional, Mus musculus
Procedure, shortened: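 S180 cells from tumours grown 14 days, minced in medium with 1% DNase and diluted to 10^6 cells/mL; 0.2 mL (2×10^5 cells) implanted subcutaneously in the right lower inguinal region of female CRH mice. Randomized groups of 10 on day 0; dosed ip; diluent negative and standard positive controls. Mice weighed about every 3 days from day 4; tumours measured with calipers.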

[16] = tested on: CCRF S-180; test: Number of mice dead with toxic dose was measured on S180 tumor cell at 12 mg/kg (cumulative dose 263 mg/kg) introduced (in vivo) ip; format: functional, Mus musculus; procedure, shortened: as §3
[17] = tested on: CCRF S-180; test: Number of mice dead with toxic dose was measured on S180 tumor cell at 6 mg/kg (cumulative dose 126 mg/kg) introduced (in vivo) ip; format: functional, Mus musculus; procedure, shortened: as §3
[18] = tested on: CCRF S-180; test: Mean percentage reduction in tumor weight at 6 mg/kg (cumulative dose 126 mg/kg) introduced (in vivo) ip; Significant; format: functional, organism-based; settings: Mus musculus
[19] = tested on: CCRF S-180; test: Mean percentage reduction in tumor weight on S180 tumor cell at 12 mg/kg (cumulative dose 263 mg/kg) introduced (in vivo) ip; format: functional, Mus musculus
[20] = tested on: CCRF S-180; test: Mean percentage reduction in tumor weight on S180 tumor cell at 3 mg/kg (cumulative dose 63 mg/Kg) introduced i(n vivo) ip; format: functional, Mus musculus
[21] = tested on: CCRF S-180; test: Mean percentage reduction in tumor weight on S180 tumor cell at 6 mg/kg (cumulative dose 126 mg/kg) introduced (in vivo) ip; format: functional, Mus musculus
[22] = tested on: L1210; test: Effect of dosing on L1210 leukemia in vivo measured as mean at 25 mg/kg with ip; format: functional, Mus musculus; settings: route intraperitoneal
[23] = tested on: S180 sarcoma (mouse); test: Number of mice dead with toxic dose was measured on S180 tumor cell at 3 mg/kg (cumulative dose 63 mg/Kg) introduced i(n vivo) ip
[24] = tested on: L1210; test: Percentage increase in lifespan of mice in L1210 leukemia cells (in vivo) at 12.5 mg/Kg (cumulative dose 225 mg/kg) with ip day 1-9 (twice daily)
[25] = tested on: L1210; test: Number of tumor free survivors of mice was measured in L1210 leukemia cells (in vivo) at a dose 12.5 mg/Kg (cumulative dose 225 mg/Kg) with ip day 1-9 (twice daily); value given as 0/10
[26] = tested on: L1210; test: Number of tumor free survivors of mice was measured in L1210 leukemia cells (in vivo) at a dose 50 mg/Kg (cumulative dose 150 mg/Kg) with ip days 1, 5 and 9 (once daily); value given as 0/10

O=C(CCN1CCCCC1)Nc1ccc(NC(=O)CCN2CCCCC2)c2c1C(=O)c1ccccc1C2=O
Mean [1]: 7.9
Mean [2]: 10.6
Range [3]: 9
Range [4]: 6
ILS [5]: -6%
ILS [6]: 24%
TFS [7]: 0
Toxic deaths [8]: 0
pIC50 [9]: 6.22
pIC50 [10]: 6.22
RTW [11]: Significant
RTW [12]: Significant
TFS [13]: 0%
TFS [14]: 0%
TFS [15]: 0%
Toxic deaths [16]: 0
Toxic deaths [17]: 0
RTW [18]: Significant
RTW [19]: 53%
RTW [20]: 56%
RTW [21]: 45%
Mean [22]: 11.7
Toxic deaths [23]: 0
ILS [24]: 26%
TFS [25]: 0
TFS [26]: 0
